Bioassay records as filed in PubChem.
bIAP inhibitor: intestinal alkaline phosphatase (bovine) inhibition; AID 1019; inhibition, % at 20 µM; 190,000 tested, under 10 active; purified bovine IAP, CDP-star luminescence, 30 min;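 active means over 50% inhibition of intestinal alkaline phosphatase at 20 µM in the single-dose screen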
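Assay system – bovine IAP enzyme · Quantity – bovine IAP at 1/65,000,000 final dilution · Detection – CDP-star luminescence signal · Times – 30 min reaction at room temperature · Also added – CDP-star substrate at 30 µM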
bIAP activator: intestinal alkaline phosphatase (bovine) activation | purified bovine IAP, CDP-star luminescence, 30 min; active compounds read high; fold of DMSO-control signal, blank-subtracted | activation factor at 20 µM | hit rate 0.17% among 200,000 | AID 1016;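 active means activation factor of 2 or more at 20 µM, a signal rise over negative controls twice the positive control's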
hIAP activ: increases human intestinal alkaline phosphatase activity. P09923. purified human IAP, CDP-Star luminescence, 30 min; active compounds read high; 1 = vehicle-only enzyme, 0 = enzyme-free background. activation factor at 10 µM. hit rate 0.16% among 330,000;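 active means activation factor of the enzyme at least 2-fold when tested at 20 µM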
Target sequence (P09923 whole entry, looked up): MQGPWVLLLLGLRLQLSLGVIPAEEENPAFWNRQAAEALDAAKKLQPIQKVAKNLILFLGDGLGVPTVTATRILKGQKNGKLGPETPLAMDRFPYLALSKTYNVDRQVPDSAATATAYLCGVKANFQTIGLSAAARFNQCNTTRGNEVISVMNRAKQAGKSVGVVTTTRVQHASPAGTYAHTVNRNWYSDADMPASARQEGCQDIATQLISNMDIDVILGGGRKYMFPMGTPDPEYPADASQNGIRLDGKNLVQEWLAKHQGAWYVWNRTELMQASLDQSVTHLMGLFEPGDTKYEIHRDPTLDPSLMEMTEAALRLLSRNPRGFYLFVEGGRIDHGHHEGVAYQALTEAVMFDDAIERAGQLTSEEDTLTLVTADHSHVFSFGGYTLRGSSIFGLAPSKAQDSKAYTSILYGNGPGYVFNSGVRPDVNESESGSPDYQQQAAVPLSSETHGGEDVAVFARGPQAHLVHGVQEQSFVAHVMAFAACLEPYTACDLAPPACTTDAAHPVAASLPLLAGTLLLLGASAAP
hIAP block: blocks human intestinal alkaline phosphatase; P09923; AID 2544; hit rate 0.12% among 330,000; inhibition, % at 10 µM; purified IAP, CDP-Star luminescence, 30 min;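 active means inhibition reaching a set limit with compound at 10 µM in the primary screen, cut at about 35% in these data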;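 further: plate controls were DMSO wells with enzyme for no effect and no-enzyme buffer wells for full effect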
mIAP activ: mouse IAP activation | muIAP, CDP-Star luminescence, 30 min; active compounds read high; 1 = vehicle-only enzyme signal, 0 = enzyme-free wells | activation factor at 10 µM | hit rate 0.24% among 330,000;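 active means activation factor of at least 2 at 20 µM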
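Assay system: mouse IAP enzyme; Reagent: CDP-Star chemiluminescent phosphatase substrate; Compound: DMSO-dissolved test compounds; Incubation: 30 min, room temperature; Technique: luminescence from enzymatic CDP-Star hydrolysis; Controls: DMSO-only wells and no-enzyme negative control.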
mIAP block: mouse IAP inhibition; purified mouse IAP, CDP-Star luminescence, 30 min; inhibition, % at 10 µM; hit rate 0.2% among 330,000;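 active means inhibition of at least 40% at 10 µM in the primary screen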;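 further: plate controls were DMSO with enzyme for no effect and no enzyme wells for full effect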
hIAP act conf: human IAP activation confirmation; shares compounds with hIAP activ; purified IAP, CDP-Star luminescence, 30 min; active compounds read low; activation (%Activity, negative = activation), % at 8.3 µM; hit rate 10% among 880;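 active means at least twofold enzyme activation in any of six single-dose repeats, which the averaged readout prints as negative percent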
An asterisk follows results filed as active; · = no result given. Shown are actives, neighbours in structure and some others; about 0.72% of the full set was active somewhere.

SMILES	bIAP inhibitor	bIAP activator	hIAP activ	hIAP block	mIAP activ	mIAP block	hIAP act conf
O=C(CCc1nnc(C2(c3ccc(Cl)cc3)CCC2)o1)N1CCCC(O)C1 (stereo unspecified)	·	·	0.88	12	1.1	-12	·
COc1cc(NC(=O)COc2ccc(-n3ccnc3)cc2)cc(OC)c1	-25	1.2	1.3	-28	1.1	-10	·
CC1=NC(C)(C)Cc2cc(C)c(C)cc21	-6	1.1	0.92	8	1	-3	·
O=C(/C=C/c1ccc(O)c(O)c1)OCCc1ccccc1	·	·	0.71	29	0.85	15	·
C[C@H](NC(=O)c1[nH]cnc1C(=O)Nc1ccon1)c1ccccc1	·	·	1.8	-80	0.85	15	·
CC(C)c1onc(C(=O)N2CCN(Cc3ccccc3)CC2)c1[N+](=O)[O-]	-24	1.2	1	0	0.96	4	·
Cc1cnc(C(=O)NNC(=O)c2ccc(Br)cc2)cn1	·	·	2.2*	-122	0.86	14	-38
CN(CC(=O)Nc1ccccc1Cl)C(=O)COC(=O)c1cnccn1	·	·	0.65	35*	1	-3	-1
O=C(Cn1c(CSc2ccccc2)nc2ccccc21)Nc1ccccc1	-8	1.1	·	·	·	·	·
O=C1c2ccccc2S(=O)(=O)c2cc(N3CCC(C(=O)N4CCCCC4)CC3)ccc21	·	·	0.81	19	1	-2	·
O=C(CN1CCN(S(=O)(=O)c2cccc(F)c2)CC1)Nc1ccnn1C1CCCC1	·	·	0.91	9	1	0	·
CCOc1c(Br)cc(/C=C(\C#N)C(=O)NC2CC2)cc1OC	·	·	0.59	41*	0.99	1	5
CCN(CC)c1ccc(N=Nc2nn(C)c(C)c2[N+](=O)[O-])cc1	24	0.8	0.53	47*	0.67	33	35
CCN(CC(=O)Nc1ccccc1C(F)(F)F)C(=O)CN1C(=O)NC2(CCCC2)C1=O	·	·	1.1	-10	1	-2	·
COc1cccc2c1cc1c(=O)n(CC(=O)NCCCN3CCN(C)CC3)nc(C)n12	·	·	0.57	43*	0.97	3	0
Cc1ccc(/C=N/NC(=O)c2cc(-c3ccc(C)o3)[nH]n2)cc1	·	·	2.1*	-107	0.87	13	6
CN(Cc1ccc(F)cc1)C(=O)c1cc(COc2ccc(-n3cncn3)cc2)on1	·	·	1.2	-24	0.89	11	·
Cc1cccc(NC(=O)c2cc(-c3cc(C)ccc3O)n[nH]2)c1	·	·	2*	-104	1.2	-16	7
CC(NC(=S)NC1CCC(C(C)(C)C)CC1)c1ccccc1 (stereo unspecified)	·	·	2*	-101	4.5*	-348	-111*
Cn1c(/C(C#N)=C(\O)c2cc(Cl)sc2Cl)nc2ccccc21	·	·	0.79	21	0.94	6	·
CC(NC(=O)CSc1ncccn1)c1ccccc1 (stereo unspecified)	7	0.9	0.33	67*	1	-5	0
Cc1ccc(N(CC(O)CN2C(=O)NC(C)(C)C2=O)S(=O)(=O)c2ccc([N+](=O)[O-])cc2)cc1 (stereo unspecified)	·	·	0.61	39*	0.92	8	18
Cc1cc(NS(=O)(=O)c2ccc(NC(=O)C(C(C)C)N3C(=O)c4ccccc4C3=O)cc2)nc(C)n1 (stereo unspecified)	-3	1	0.61	39*	1	-1	-41
O=C(O)c1ccccc1-n1c(-c2ccccc2)cc2c1CCCC2=O	10	0.9	1.1	-14	1	-4	·
Cc1ccc2c(c1)Oc1ccc([N+](=O)[O-])cc1C(=O)N2	6	0.9	2.4*	-137	0.9	10	-37
SMILES	bIAP inhibitor	bIAP activator	hIAP activ	hIAP block	mIAP activ	mIAP block	hIAP act conf
COc1cccc(-c2nc(CS(=O)(=O)CC(=O)Nc3ccccc3C)c(C)o2)c1	·	·	1.3	-32	1	-3	·
Cc1nc(S/C(=C/c2ccc(-c3ccc(Cl)cc3)o2)C(=O)O)n[nH]1	13	0.9	2.2*	-120	0.92	8	-89*
CC(NC(=O)C1CC1)C(c1cccs1)N1CCN(c2ccccc2)CC1 (stereo unspecified)	9	0.9	0.93	7	1.1	-8	·
CC(C)C(OC(=O)/C=C/c1ccc2c(c1)OCO2)C(=O)NC(N)=O (stereo unspecified)	12	0.9	1	-4	1	0	·
CC(=O)c1ccc(-c2ccc(-c3cc(=O)oc4c(C(C)C)ccc(C)c34)cc2)cc1	·	·	·	·	1.1	-8	·
O=C(O)C1OC(Oc2c(-c3ccc(O)c(O)c3)oc3cc(O)cc(O)c3c2=O)C(O)C(O)C1O (stereo unspecified)	4	1	0.29	71*	0.6	40	32
O=C(Nc1ccc(Cl)cc1)c1nc[nH]c1C(=O)NCCCNC(=O)c1[nH]cnc1C(=O)Nc1ccc(Cl)cc1	·	·	2.1*	-105	0.85	15	1
COc1ccccc1NS(=O)(=O)c1cc(NC(C)=O)ccc1N1CCCCC1	-11	1.1	1.2	-24	1	0	·
CCC(CC)NC(=O)c1ccc2nc[nH]c2c1	11	0.9	1.1	-15	0.87	13	·
COc1cccc(/C=N/Nc2nn3cnnc3c3ccccc23)c1O	-49	1.5	2*	-105	1.1	-9	40
Cn1c(CNC(=O)CCNC(=O)c2cccc(Br)c2)cc(=O)n(C)c1=O	·	·	0.63	37*	0.95	5	1
COC(=O)c1ccccc1-c1c2ccc(=N)cc-2oc2cc(N)ccc12	·	·	0.62	38*	1.3	-30	35
CCOC(=O)c1c(NC(=O)Cn2cc([N+](=O)[O-])cn2)sc2c1CCC2	-4	1	0.65	36*	0.93	7	-91*
O=C(NNC(=O)C1CCCCC1)c1ccco1	7	0.9	1.2	-16	0.92	8	·
CC(C)C(=O)NC(=S)Nc1ccccc1C(=O)Nc1ccccc1	-4	1	2.6*	-165	0.64	36	-108*
C#CCOCCOCCOCCNc1nc(N2CCOCC2)nc(N2CCN(C(=O)[C@H]([C@@H](C)CC)n3cc(CCCN=C(N)N)nn3)CC2)n1	7	0.9	0.95	5	1.2	-16	·
Cc1nc2c3ccccc3nc(NNC(=O)CCC(=O)N3CCN(c4ccccc4F)CC3)n2n1	·	·	2	-97	0.93	7	·
O=C(Nc1cccc(C(=O)O)c1)/C(=C\c1ccccc1)NC(=O)c1ccccc1	4	1	1	-4	0.99	1	·
CC(C)(C)c1cn(-c2ccc(F)cc2)c(=S)[nH]1	38	0.6	0.65	35*	0.97	3	3
CC(/C=N/NC(=O)CCn1nnc2ccccc21)=C\c1ccccc1	-52	1.5	0.65	35*	0.97	3	-89*
Cc1ccc(S(=O)(=O)NCC(=O)N/N=C/c2ccccc2O)cc1	-45	1.4	2.2*	-118	0.71	29	-63
Cc1cccc(N=Cc2cc3c(cc2[N+](=O)[O-])OCO3)c1	2	1	1.1	-6	0.81	19	·
On1onc2c3cc(-c4ccccc4)nc3ccc21	18	0.8	0.63	37*	0.91	9	-3
